Data: ChEMBL document CHEMBL3875163, “Novel urea and bis-urea primaquine derivatives with hydroxyphenyl or halogenphenyl substituents: Synthesis and biological evaluation” (Eur J Med Chem, 2016)
pIC50: −log10 of the molar value. In brackets after ≈: the same amount, converted by molar mass. Activity calls are given as the source filed them. The calls are words filed in the database; no cut-off is given here.

What was measured:
[1] = Growth inhibition of mouse L1210 cells after 72 hrs by MTT assay; assay type: functional, cell-based; conditions: L1210, 72 h
[2] = Growth inhibition of human Molt4/C8 cells after 72 hrs by MTT assay; assay type: functional, cell-based; conditions: MOLT-4, 72 h
[3] = Growth inhibition of human CEM cells after 72 hrs by MTT assay; assay type: functional, cell-based; conditions: CCRF-CEM
[4] = Growth inhibition of human HeLa cells after 72 hrs by MTT assay; assay type: functional, cell-based
[5] = Growth inhibition of human MIAPaCa2 cells after 72 hrs by MTT assay; assay type: functional, cell-based; conditions: MIA PaCa-2, 72 h
[6] = Growth inhibition of human NCI-H460 cells after 72 hrs by MTT assay; assay type: functional, cell-based; conditions: NCI-H460, 72 h
In short: (§1)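 Modified NCI DTP protocol: cells in DMEM with 10% FBS, 2 mM glutamine, antibiotics, 37 °C, 5% CO2; seeded 1 × 10^4 to 3 × 10^4 cells/ml on day 0, exposed to five 10-fold dilutions (10^-8 to 10^-4 M) for 72 h; solvent control. MTT read-out; quadruplicate points in three experiments; IC50 by linear regression of growth percentages bracketing 50%.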

[7] = Growth inhibition of human SW620 cells after 72 hrs by MTT assay; assay type: functional, cell-based; conditions: SW-620, 72 h; in short: as §1
[8] = Growth inhibition of human MCF7 cells after 72 hrs by MTT assay; assay type: functional, cell-based; conditions: MCF7, 72 h; in short: as §1
[9] = tested on: MCF7; assay: Potency index, ratio of ciplatin IC50 to compound IC50 for human MCF7 cells; assay type: functional
[10] = Cell cycle arrest in human MCF7 cells assessed as increase in G2/M population at 0.31 uM after 24 hrs by propidium iodide staining based flow cytometry; assay type: functional
In short: (§2)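 MCF-7 grown in EMEM with 10% FBS, L-glutamine, pyruvate, insulin; treated 0.31 µM for 24 h, DMSO (0.022%) vehicle control. Cells ethanol-fixed (70%, 24 h, -20 °C), RNase A 20 µg/ml 30 min 37 °C, PI 5.5 µg/ml 10 min dark; 20 000 cells by flow cytometry; G1, S, G2/M fractions; three independent experiments, Newman-Keuls test.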

[11] = Cell cycle arrest in human MCF7 cells assessed as decrease in G1 population at 0.31 uM after 24 hrs by propidium iodide staining based flow cytometry; assay type: functional; in short: as §2
[12] = tested on: MCF7; assay: Induction of apoptosis in human MCF7 cells assessed as increase in number of late apoptotic/necrotic cells at 0.31 uM after 72 hrs by Annexin-V FITC/propidium iodide staining based flow cytometry; assay type: functional, cell-based
In short: (§3)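 MCF-7 treated 0.31 µM for 72 h, DMSO control. Washed cells at 1 × 10^6 per 100 µl Annexin V binding buffer, stained FITC Annexin V plus PI 15 min room temperature in dark; 10 000 cells by flow cytometry (ex 488, em 530/580 nm). Viable, early apoptotic, late apoptotic/necrotic and necrotic fractions; three experiments, Duncan test.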

[13] = tested on: MCF7; assay: Induction of apoptosis in human MCF7 cells assessed as increase in number of necrotic cells at 0.31 uM after 72 hrs by Annexin-V FITC/propidium iodide staining based flow cytometry; assay type: functional, cell-based; in short: as §3
[14] = tested on: MCF7; assay: Induction of apoptosis in human MCF7 cells assessed as increase in cleaved PARP-1 expression at 0.31 uM after 72 hrs by immunoblot method; assay type: functional, cell-based
In short: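 MCF-7 treated at 0.31 µM for up to 72 h, controls DMSO and 1 µM doxorubicin. Lysates (CelLytic M with protease inhibitors), BCA quantification; 5 µg protein on 4-20% gels, nitrocellulose transfer, milk block; anti-PARP-1 (1:1000), GAPDH loading control (1:5000) overnight 4 °C, HRP anti-rabbit 1:2000, ECL detection; three independent experiments.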

[15] = Antioxidant activity assessed as DPPH radical scavenging activity at 100 uM after 20 mins relative to control; assay type: functional
In short: (§4)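 Compound in DMSO added to DPPH in absolute ethanol, 0.1 mM final; absorbance at 517 nm after 20 and 60 min at room temperature. At least triplicate.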

[16] = tested on: Glycine max; assay: Inhibition of soybean LOX assessed as reduction in conversion of sodium linoleate to 13-hydroperoxylinoleic acid at 1 x 10^-4 M relative to control
In short: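 Soybean lipoxygenase incubated at room temperature with sodium linoleate (0.1 mM) and test compound (DMSO stocks); formation of 13-hydroperoxylinoleic acid read at 234 nm. Single-point screening at 1 × 10^-4 M; IC50 from several concentrations. At least triplicate.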

[17] = Antioxidant activity assessed as DPPH radical scavenging activity at 100 uM after 60 mins relative to control; assay type: functional; in short: as §4
[18] = Antioxidant activity assessed as inhibition of AAPH-induced linoleic acid lipid peroxidation at 1 x 10^-4 M by UV-absorbance method relative to control; assay type: functional
In short: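 Linoleic acid peroxidation: 16 mM sodium linoleate dispersion in 0.05 M phosphate buffer pH 7.4 at 37 °C under air, initiated by AAPH (40 mM solution); compound at 1 × 10^-4 M; oxidation followed at 234 nm. At least triplicate.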

[19] = tested on: Staphylococcus aureus; assay: Antibacterial activity against Staphylococcus aureus ATCC 6538 after 18 hrs by serial microdilution broth assay; assay type: functional; conditions: ATCC 6538, 18 h
In short: (§5)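 Broth microdilution MIC per EUCAST for aerobic bacteria in Mueller-Hinton broth, serial dilution 1000 to 0.78125 µg/ml from 10 mg/ml DMSO stocks. Inoculum from trypticase soy broth cultures (18 h, 37 °C), set to 0.5 McFarland in PBS pH 7.4, diluted 1:10. 18 h aerobic incubation at 35 °C in dark, then TTC 0.5 mg/ml for 3 h, HCl-isopropanol, A490. MIC = lowest concentration giving 50% inhibition versus untreated; duplicates.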

[20] = tested on: Staphylococcus aureus; assay: Antibacterial activity against methicillin sensitive Staphylococcus aureus ATCC 25923 after 18 hrs by serial microdilution broth assay; assay type: functional; conditions: ATCC 25923, 18 h
In short: (§6)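 EUCAST-based broth microdilution in Mueller-Hinton broth. Glycerol stock cultures grown in trypticase soy broth 18 h at 37 °C; inoculum in PBS pH 7.4 at 0.5 McFarland, diluted 1:10 in broth. Compounds from DMSO stocks, 1000 to 0.78125 µg/ml; 18 h aerobic, 35 °C, dark. TTC 0.5 mg/ml added, 3 h, then HCl/isopropanol, A490. MIC = lowest concentration giving 50% inhibition vs untreated; duplicates, averaged.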

[21] = tested on: Staphylococcus aureus; assay: Antibacterial activity against methicillin sensitive Staphylococcus aureus ATCC 25213 after 18 hrs by serial microdilution broth assay; assay type: functional; conditions: ATCC 25213, 18 h; in short: as §5
[22] = tested on: Staphylococcus aureus; assay: Antibacterial activity against methicillin resistant Staphylococcus aureus MFBF 10682 after 18 hrs by serial microdilution broth assay; assay type: functional; conditions: MFBF 10682, 18 h; in short: as §6
[23] = tested on: Staphylococcus aureus; assay: Antibacterial activity against methicillin resistant Staphylococcus aureus MFBF 10679 after 18 hrs by serial microdilution broth assay; assay type: functional; conditions: MFBF 10679, 18 h; in short: as §6
[24] = tested on: Enterococcus faecalis; assay: Antibacterial activity against vancomycin susceptible Enterococcus faecalis ATCC 29212 after 18 hrs by serial microdilution broth assay; assay type: functional; conditions: ATCC 29212, 18 h; in short: as §5
[25] = tested on: Enterococcus faecalis; assay: Antibacterial activity against vancomycin resistant Enterococcus faecalis MFBF 11419 after 18 hrs by serial microdilution broth assay; assay type: functional; conditions: MFBF 11419, 18 h; in short: as §6
[26] = tested on: Bacillus pumilus; assay: Antibacterial activity against Bacillus pumilus NCTC 8241 after 18 hrs by serial microdilution broth assay; assay type: functional; conditions: NCTC 8241, 18 h; in short: as §5
[27] = tested on: Bacillus cereus; assay: Antibacterial activity against Bacillus cereus ATCC 11778 after 18 hrs by serial microdilution broth assay; assay type: functional; conditions: ATCC 11778, 18 h; in short: as §5
[28] = tested on: Bacillus spizizenii; assay: Antibacterial activity against Bacillus subtilis ATCC 6633 after 18 hrs by serial microdilution broth assay; assay type: functional; conditions: ATCC 6633, 18 h; in short: as §5
[29] = tested on: Pseudomonas aeruginosa; assay: Antibacterial activity against Pseudomonas aeruginosa ATCC 9027 after 18 hrs by serial microdilution broth assay; assay type: functional; conditions: ATCC 9027, 18 h; in short: as §6
[30] = tested on: Pseudomonas aeruginosa; assay: Antibacterial activity against Pseudomonas aeruginosa ATCC 27853 after 18 hrs by serial microdilution broth assay; assay type: functional; conditions: ATCC 27853, 18 h; in short: as §5
[31] = tested on: Pseudomonas aeruginosa; assay: Antibacterial activity against multi-drug resistant Pseudomonas aeruginosa MFBF after 18 hrs by serial microdilution broth assay; assay type: functional; in short: as §6
[32] = tested on: Escherichia coli; assay: Antibacterial activity against Escherichia coli ATCC 10535 after 18 hrs by serial microdilution broth assay; assay type: functional; conditions: ATCC 10535, 18 h; in short: as §5
[33] = tested on: Candida albicans; assay: Antifungal activity against Candida albicans ATCC 90028 after 18 hrs by serial microdilution broth assay; assay type: functional; conditions: ATCC 90028, 18 h
In short: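 Yeast microdilution in RPMI 1640 with glutamine plus 2% glucose, 1000 to 0.78125 µg/ml from 10 mg/ml DMSO stocks. Growth read with XTT (10 mg/ml) mixed 7:1 with menadione (1 mg/ml in acetone), absorbance at 540 nm. MIC taken as lowest concentration giving 50% growth inhibition versus untreated cells; tests in duplicate.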

[34] = Hemolytic activity against human RBC at 100 ug/ml after 1 hr relative to control; assay type: ADME, cell-based, Erythrocyte; conditions: red blood cells (RBC), read-out: Activity
[35] = Cytotoxicity against HEK cells assessed as reduction in cell viability at 12.5 to 200 ug/ml after 24 hrs by MTT assay; assay type: toxicity, cell-based; conditions: human, hek293, 24 h
In short: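 HEK 293 cells, 5 × 10^3 per well, treated next day for 24 h with compound (range within 200 to 1.5625 µg/ml). MTT 0.5 mg/ml in DMEM/10% FBS, 4 h at 37 °C, 5% CO2; formazan in DMSO, A570. Viability as percent of untreated control; triplicates, three independent experiments.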

| Structure (SMILES) | pIC50 [1] | pIC50 [2] | pIC50 [3] | pIC50 [4] | pIC50 [5] | pIC50 [6] | pIC50 [7] | pIC50 [8] | Activity [15] [%] | inhibition [16] [%] | Activity [17] [%] | inhibition [18] [%] | MIC50 [19] [µg/mL] | MIC50 [20] [µg/mL] | MIC50 [21] [µg/mL] | MIC50 [22] [µg/mL] | MIC50 [23] [µg/mL] | MIC50 [24] [µg/mL] | MIC50 [25] [µg/mL] | MIC50 [26] [µg/mL] | also measured |
| --- | --- | --- | --- | --- | --- | --- | --- | --- | --- | --- | --- | --- | --- | --- | --- | --- | --- | --- | --- | --- | --- |
| COc1cc(NC(C)CCCNC(=O)NNC(=O)Nc2ccc(F)cc2)c2ncccc2c1 (centres undefined) | 3.98 | ≤ 3.60 | 3.93 | ≤ 3.60 | ≤ 3.60 | < 4.00 | < 4.00 | 6.51 | 7.6 | 31.9 |  |  |  |  |  |  |  |  |  |  | Ratio IC50 [9]: 42; Activity [10]: Active; Activity [11]: Active; Activity [12]: Active; Activity [13]: Active; Activity [14]: Active |
| COc1cc(NC(C)CCCNC(=O)Nc2ccc(C(F)(F)F)cc2)c2ncccc2c1 (centres undefined) | 5.13 | 4.70 | 4.85 | 5.08 | 5.08 | 4.62 | 4.66 | 5.72 | 38.9 | 22.4 | 36.4 | 67 | 25 (≈ 56 µM) | 35 (≈ 78.4 µM) | 50 (≈ 112 µM) | > 100 | > 100 | > 100 | > 100 | > 100 | MIC50 [27]: > 100 µg/mL; MIC50 [28]: > 100 µg/mL; MIC50 [29]: 100 µg/mL (≈ 224 µM); MIC50 [30]: 25 µg/mL (≈ 56 µM); MIC50 [31]: 150 µg/mL (≈ 336 µM); MIC50 [32]: > 100 µg/mL; MIC50 [33]: > 100 µg/mL; hemolysis at 1 h, 100 ug/ml [34]: 7.85%; Activity [35]: Non-Toxic |
| COc1cc(NC(C)CCCNC(=O)Nc2ccc(Br)cc2)c2ncccc2c1 (centres undefined) | 4.74 | 4.60 | 4.64 | 4.70 | 4.64 | 4.52 | 4.64 | 5.59 | 46.2 | 37.1 | 46.4 | 80.4 | 50 (≈ 109 µM) | > 100 | > 100 | > 100 | > 100 | > 100 | > 100 | 100 (≈ 219 µM) | MIC50 [27]: 50 µg/mL (≈ 109 µM); MIC50 [28]: 25 µg/mL (≈ 54.7 µM); MIC50 [29]: 100 µg/mL (≈ 219 µM); MIC50 [30]: 25 µg/mL (≈ 54.7 µM); MIC50 [31]: 100 µg/mL (≈ 219 µM); MIC50 [32]: > 100 µg/mL; MIC50 [33]: > 100 µg/mL; hemolysis at 1 h, 100 ug/ml [34]: < 1%; Activity [35]: Non-Toxic |
